The source made the active and inactive calls. The rule behind the calls is not given here.
What was measured:
Oocyte = assay: Induction of amplitude current in Xenopus laevis oocytes assessed as 2 fold increase in AMPA-induced current by voltage clamp method; assay type: functional
In short: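 Xenopus oocytes injected with poly(A+) mRNA from cortex of 15-day-old male Wistar rats, expressed 3 days at 18 °C. Two-electrode voltage clamp at -60 mV; 10 μM (S)-AMPA applied 30 s every 5 min. Compound given at increasing concentrations 45 s before, during and after AMPA; peak current compared with the same oocyte's control. EC2X is the 2-fold increase; n ≥ 3, mean ± SEM.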

[1] = Dissociation constant, pKa of the compound; assay type: physicochemical
Mus musculus [2] = assay: Toxicity in mouse at 30 mg/kg, ip; conditions: in vivo
Rattus norvegicus [3] = assay: Increase in memory in po dosed Wistar rat by object recognition test; assay type: functional, organism-based
In short: (§1)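 Male Wistar rats (220-330 g), three sessions: 2 min habituation, acquisition with two identical objects, then 3 min recognition with one object replaced by a novel one. Oral compound or vehicle given 1 h before each session. Discrimination index is novel minus familiar exploration time; n = 9-10 per dose; ANOVA plus Dunnett.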

Liver microsomes = assay: Metabolic stability in rat liver microsomes assessed as metabolite degradation after 30 mins at 37 degC by HPLC; assay type: ADME, Microsome; conditions: 0.5 h
In short: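 Phenobarbital-induced rat liver microsomes at 1 mg/mL protein with 200 μM substrate (methanol <1%), 37 °C, NADPH-generating system in pH 7.4 phosphate buffer. Incubated 30 min; T0 samples quenched with organic solvent. Metabolites resolved by RP-HPLC with ESI-MS/MS and identified against synthetic standards.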

Mus musculus [4] = assay: Toxicity in mouse at 10 to 30 mg/kg, ip by Irwin's test; assay type: organism-based; design: dose 10-30 mg/kg, route intraperitoneal; conditions: in vivo
Hippocampus [5] = assay: Increase in AMPA-mediated postsynaptic response recorded in rat hippocampus CA1 region assessed as increase in excitatory postsynaptic field potential area at 50 uM; assay type: functional
In short: (§2)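 Rat hippocampal slices, Schaffer collateral stimulation with EPSfPs recorded in CA1; perfusion medium contains 1.2 mM Mg2+. Compound bath-applied for 10 min at successively increasing concentrations, with washout to recovery. Amplitude, area and half-width averaged over five pulses and normalized to five pre-drug responses (100%). Compared with vehicle by two-way ANOVA plus Dunnett.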

Hippocampus [6] = assay: Increase in AMPA-mediated postsynaptic response recorded in rat hippocampus CA1 region assessed as increase in excitatory postsynaptic field potential amplituted at 50 uM; assay type: functional; in short: as §2
Rattus norvegicus [7] = assay: Increase in duration of long term potentiation in dentate gyrus of anesthetized Wistar rat hippocampus at 10 mg/kg, ip measured for 3 hrs; assay type: functional, organism-based; design: dose 10 mg/kg
In short: (§3)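 Male Wistar rats (300-400 g) anaesthetized with chloral hydrate 400 mg/kg ip; body temperature held at 36.6-37 °C. Perforant path stimulated, dentate gyrus recorded. After a 60 min baseline, compound or vehicle given ip; tetanus 60 min later (four 400 Hz bursts). Recorded for 3 h; EPSfP amplitude normalized to baseline; two-way ANOVA plus Dunnett.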

Rattus norvegicus [8] = assay: Increase in memory in Wistar rat at 0.03 to 1 mg/kg, po treated 60 mins before test session by object recognition test; assay type: functional, organism-based; in short: as §1
Mus musculus [9] = assay: Toxicity in mouse assessed as hypothermia at 30 mg/kg, po after 1.5 hrs; conditions: in vivo
Rattus norvegicus [10] = assay: Increase in long term potentiation-evoked EPSfP amplitude in dentate gyrus of anesthetized Wistar rat hippocampus at 3 mg/kg, ip measured for 3 hrs; assay type: functional, organism-based; design: dose 3 mg/kg; in short: as §3
Hippocampus [11] = assay: Increase in AMPA-mediated postsynaptic response recorded in rat hippocampus CA1 region assessed as increase in excitatory postsynaptic field potential area; assay type: functional, tissue-based; in short: as §2
Hippocampus [12] = assay: Increase in AMPA-mediated postsynaptic response recorded in rat hippocampus CA1 region assessed as increase in excitatory postsynaptic field potential half width at 50 uM; assay type: functional; in short: as §2

For O=S1(=O)NCN(CCF)c2ccc(C(F)(F)F)cc21, the EC (Oocyte) was >300 µM.
In the case of CCN1CNS(=O)(=O)c2cc(I)ccc21, the EC (Oocyte) is reported as 95 µM.
O=S1(=O)N[C@H]2CCCN2c2ccccc21 gave an EC (Oocyte) of 25 µM.
Compound COc1ccc2c(c1)S(=O)(=O)NCN2CCF has an EC (Oocyte) of 71 µM.
O=S1(=O)NCN(CCF)c2ccc(I)cc21 gave an EC (Oocyte) of 120 µM.
For CCN1CNS(=O)(=O)c2cc(C(F)(F)F)ccc21, the EC (Oocyte) was >300 µM.
With O=S1(=O)NCN(CCF)c2ccc(F)cc21 the EC (Oocyte) was 3.6 µM.
For O=[N+]([O-])c1ccc2c(c1)S(=O)(=O)NCN2CCF, the pKa [1] was 8.45 and the EC (Oocyte) was 27 µM.
CCN1CNS(=O)(=O)c2cc(C)ccc21 showed an EC (Oocyte) of 25 µM.
For O=S1(=O)NCN(CC(F)(F)F)c2ccc(Cl)cc21, the Activity (Mus musculus [2]) was “Non-toxic”, the pKa [1] was 9.01 and the EC (Oocyte) was 19 µM. For the same compound, the Activity (Rattus norvegicus [3]) was “inactive”.
Compound CCN1CNS(=O)(=O)c2cc(Cl)cnc21 has an EC (Oocyte) of 28.3 µM.
In the case of CCN1CNS(=O)(=O)c2cc(Cl)ccc21, the Stability (Liver microsomes) is reported as “Unstable” and the pKa [1] is reported as 9.33.
CCN1CNS(=O)(=O)c2cc([N+](=O)[O-])ccc21 gave an EC (Oocyte) of 16 µM.
For O=S1(=O)N=CN(CCF)c2ccc(Cl)cc21, the Activity (Mus musculus [4]) was “Non-toxic”.
Work on O=[N+]([O-])c1ccc2c(c1)S(=O)(=O)NCN2CC(F)(F)F yielded an EC (Oocyte) of 55 µM.
Cc1ccc2c(c1)S(=O)(=O)NCN2CCF showed an EC (Oocyte) of 47.5 µM.
Compound CCN1CNS(=O)(=O)c2cc(OC)ccc21 has an EC (Oocyte) of 68 µM.
In the case of O=S1(=O)NCN(CCO)c2ccc(Cl)cc21, the EC (Oocyte) is reported as 54 µM.
For CCN1CNS(=O)(=O)c2cc(Br)ccc21, the EC (Oocyte) was 29 µM.
With O=S1(=O)N=CNc2ccc(Cl)cc21 the Activity (Mus musculus [4]) was “Non-toxic”.
Compound O=S1(=O)NCN(CC(F)F)c2ccc(Cl)cc21 has an EC (Oocyte) of 13.5 µM.
In the case of O=S1(=O)NCN(CCF)c2ccc(Cl)cc21, the Activity (Mus musculus [2]) is reported as “Non-toxic”, the Activity (Hippocampus [5]) is reported as 66% and the Stability (Liver microsomes) is reported as “Unstable”. For the same compound, the Activity (Hippocampus [6]) was 23%, the Activity (Rattus norvegicus [7]) was “Active” and the pKa [1] was 9.35. For the same compound, the EC (Oocyte) was 6.7 µM, the Activity (Rattus norvegicus [8]) was “Active” and the Activity (Rattus norvegicus [3]) was “Active”. The Activity (Mus musculus [9]) was “Toxic”, the Activity (Rattus norvegicus [10]) was “Active” and the Activity (Hippocampus [11]) was “Dose-dependent effect”. For the same compound, the Activity (Hippocampus [12]) was 47%.
In the case of NS(=O)(=O)c1cc2c(cc1Cl)NC(C1CC3C=CC1C3)NS2(=O)=O (stereo unspecified) [CYCLOTHIAZIDE], the EC (Oocyte) is reported as 1.7 µM.
Compound O=S1(=O)NCN(CCF)c2ccc(Br)cc21 has an EC (Oocyte) of 17 µM.

From ChEMBL document CHEMBL1156916, “New fluorinated 1,2,4-benzothiadiazine 1,1-dioxides: discovery of an orally active cognitive enhancer acting through potentiation of the 2-amino-3-(3-hydroxy-5-methylisoxazol-4-yl)propionic acid receptors” (J Med Chem, 2010)
